The source made the active and inactive calls. The calls are words filed in the database; no cut-off is given here.
How the values were obtained:
[1] = system: HT-29; experiment: Antiproliferative activity against human HT-29 cells incubated for 2 days by MTT assay; format: functional, cell-based; conditions: HT-29, 48 h
Method in brief: (§1)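 MTT assay. Cells seeded at 3 × 10³/well (HeLa, A549, HMEC-1, HEK-293) or 5 × 10³/well (HT-29, MCF-7) in their growth media with serial compound dilutions from 10 mM DMSO stocks. Incubated 2 days at 37 °C, 5% CO₂, then MTT added for 3 h and formazan dissolved in DMSO. A540 read and viability expressed versus untreated cells. IC₅₀ determined graphically; three independent experiments.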

[2] = system: MCF7; experiment: Antiproliferative activity against human MCF7 cells incubated for 2 days by MTT assay; format: functional, cell-based; conditions: MCF7, 48 h; method in brief: as §1
[3] = system: HeLa; experiment: Antiproliferative activity against human HeLa cells incubated for 2 days by MTT assay; format: functional, cell-based; conditions: 48 h; method in brief: as §1
[4] = system: A549; experiment: Antiproliferative activity against human A549 cells incubated for 2 days by MTT assay; format: functional, cell-based; conditions: A549, 48 h; method in brief: as §1
[5] = system: HEK293; experiment: Antiproliferative activity against HEK293 cells incubated for 2 days by MTT assay; format: cell-based; conditions: Homo sapiens, HEK293, 48 h; method in brief: as §1
[6] = system: A549; experiment: Immunomodulatory activity in human A549 cells assessed as reduction in PD-L1 expression level at 100 uM incubated for 24 hrs by ELISA relative to control; format: functional; set-up: scale not given: the % may be the effect or the level left
Method in brief: (§2)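 A549 cells (3·10⁵/well) treated 24 h with compound; final concentration 100 µM for some compounds and 15 µM for others per table footnote. Lysates protein-normalized by Bradford, and PD-L1 and c-Myc quantified by commercial ELISA kits as % of DMSO-treated cells. Mean ± SD of three experiments.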

[7] = system: A549; experiment: Immunomodulatory activity in human A549 cells assessed as reduction in c-Myc expression level at 100 uM incubated for 24 hrs by ELISA relative to control; format: functional; set-up: scale not given: the % may be the effect or the level left; method in brief: as §2
[8] = system: HT-29; experiment: Antiproliferative activity against human HT-29 cells at 200 uM incubated for 24 hrs in presence of Jurkat T cells by trypan blue staining based Neubauer chamber method relative to control; format: functional
Method in brief: (§3)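 Co-culture of 5 × 10⁴ tumor cells/well with 2 × 10⁵ PD-1-expressing Jurkat T cells in 1.5 mL, treated 24 h with compound at 200 µM. Supernatant discarded; tumor cells trypsinized, stained with trypan blue and living cells counted in a Neubauer chamber. Proliferation inhibition (%) attributable to Jurkat presence reported; representative of three experiments.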

[9] = system: A549; experiment: Antiproliferative activity against human A549 cells at 200 uM incubated for 24 hrs in presence of Jurkat T cells by trypan blue staining based Neubauer chamber method relative to control; format: functional; method in brief: as §3
[10] = system: A549; experiment: Immunomodulatory activity in human A549 cells assessed as inhibition of c-Myc level at 100 uM incubated for 24 hrs by confocal laser scanning microscopic method; format: functional, cell-based
Method in brief: (§4)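 A549 cells on cover glass treated 24 h at 100 µM, permeabilized with PEM-Triton X-100 0.5% and fixed in 3.7% formaldehyde. Direct immunostaining 2 h at 37°C in darkness with anti-PD-L1-AlexaFluor647 (excitation 650, emission 665 nm) and anti-c-Myc-FITC (excitation 488, emission 496–535 nm). Confocal microscopy, 63x oil objective.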

[11] = system: A549; experiment: Immunomodulatory activity in human A549 cells assessed as inhibition of PD-L1 level at 100 uM incubated for 24 hrs by confocal laser scanning microscopic method; format: functional, cell-based; method in brief: as §4
[12] = target: Programmed cell death 1 ligand 1 (Homo sapiens) (UniProt Q9NZQ7); experiment: Binding affinity to PDL1 (unknown origin) assessed as change in melting temperature at 100 uM by fluorescence based real time RT-PCR analysis
[13] = system: HMEC-1; experiment: Antiproliferative activity against HMEC1 cells incubated for 2 days by MTT assay; format: cell-based; conditions: Homo sapiens, HMEC-1, 48 h; method in brief: as §1
[14] = target: Vascular endothelial growth factor receptor 2 (Homo sapiens) (UniProt P35968); experiment: Inhibition of VEGFR2 in HMEC1 cells assessed as phosphorylated Erk1/2 level at 10 uM incubated for 24 hrs by Western blot analysis relative to control; format: cell-based
Method in brief: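 HMEC-1 lysates from the phospho-VEGFR-2 experiment (24 h compound, serum starvation, 30 min VEGF-165 stimulation) used at 100 µg protein for SDS gel electrophoresis and PVDF transfer. Blocked in 5% milk/TBST, then probed overnight at 4 °C with anti-phospho-ERK1/2 (T202/[…]) and an HRP secondary. Chemiluminescent detection; β-actin as internal control; quantified versus DMSO control.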

[15] = system: HMEC-1; experiment: Antiangiogenic activity against HMEC1 cells assessed as inhibition of tube formation incubated for 20 hrs by matrigel based tube formation assay; format: functional, Homo sapiens
Method in brief: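 HMEC-1 cells in EGM-2MV medium seeded at 2 x 10⁴ cells/well on Matrigel (10 mg/mL, gelled 30 min at 37°C) and attached for 30 min. Compounds were added at different concentrations and tube formation was assessed after 20 h at 37°C. The minimum concentration at which inhibition began was reported. Data representative of three experiments.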

[16] = system: A549; experiment: Induction of apoptosis in human A549 cells assessed as apoptotic cells at 100 uM incubated for 24 hrs by FITC-Annexin V staining based flow cytometric analysis (reference value: 20%); format: functional
[17] = system: A549; experiment: Effect on VEGFR2 in human A549 cells assessed as membrane VEGFR2 level at 10 uM incubated for 24 hrs by flow cytometric analysis relative to control; format: functional
Method in brief: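 A549 cells incubated 24 h with compound at 10 µM. Membrane VEGFR-2 (fixed cells) and total VEGFR-2 (permeabilized or lysate) stained with Alexa Fluor 647 anti-CD309 and quantified by flow cytometry relative to DMSO control; mean ± SD of three experiments.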

[18] = system: A549; experiment: Effect on VEGFR2 in human A549 cells assessed as total VEGFR2 level at 10 uM incubated for 24 hrs by flow cytometric analysis relative to control; format: functional
[19] = system: A549; experiment: Effect on VEGFR2 in human A549 cells assessed as reduction in membrane VEGFR2 level incubated for 24 hrs by confocal laser scanning microscopic method; format: functional, cell-based
Method in brief: (§5)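 A549 cells on cover glass treated 24 h with compound at 10 µM, then permeabilized (PEM-Triton X-100 0.5%) and fixed (3.7% formaldehyde). Direct staining 2 h at 37°C in darkness with Alexa Fluor 647 anti-VEGFR-2. Confocal imaging with a 63x oil objective, excitation 650 nm, emission 665 nm.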

[20] = system: HMEC-1; experiment: Effect on VEGFR2 in HMEC1 cells assessed as membrane VEGFR2 level at 10 uM incubated for 24 hrs by flow cytometric analysis relative to control; format: functional, Homo sapiens
Method in brief: (§6)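 HMEC-1 cells exposed 24 h to compound. Membrane VEGFR-2 measured on fixed cells stained with Alexa Fluor 647 anti-CD309; total VEGFR-2 measured on lysates or permeabilized cells. Read by flow cytometry as % of DMSO control; mean ± SD of three experiments.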

[21] = system: HMEC-1; experiment: Effect on VEGFR2 in HMEC1 cells assessed as total VEGFR2 level at 10 uM incubated for 24 hrs by flow cytometric analysis relative to control; format: functional, Homo sapiens; method in brief: as §6
[22] = target: Vascular endothelial growth factor receptor 2 (Homo sapiens) (UniProt P35968); experiment: Inhibition of VEGFR2 in HMEC1 cells assessed as phosphorylated VEGFR2 level at 10 uM incubated for 24 hrs by sandwich ELISA; format: cell-based
Method in brief: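 HMEC-1 cells (5 × 10⁵/well) grown to 80% confluence, starved 24 h in 0.1% FBS medium, then treated 24 h with compound. Stimulated with VEGF-165 100 ng/ml for 30 min at 37°C. Lysates Bradford-normalized; phospho-VEGFR-2 (Tyr1175) measured by sandwich ELISA, % of DMSO control.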

[23] = system: HMEC-1; experiment: Ratio of MAC for sorafenib to MAC of test compound for antiangiogenic activity against HMEC1 cells; format: functional, Homo sapiens
[24] = target: Vascular endothelial growth factor receptor 2 (Homo sapiens) (UniProt P35968)
[25] = system: A549; experiment: Effect on VEGFR2 in human A549 cells assessed as inhibition of VEGFR2 protein internalization to nucleus incubated for 24 hrs by confocal laser scanning microscopic method; format: functional, cell-based; method in brief: as §5
[26] = system: HMEC-1; experiment: Antiangiogenic activity against HMEC1 cells assessed as inhibition of neovascularization at 0.01 to 1 uM incubated for 20 hrs; format: functional, cell-based; conditions: Homo sapiens
Method in brief: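 HMEC-1 cells seeded on Matrigel-coated wells (10 mg/mL Matrigel, gelled 30 min at 37°C) at 2 x 10⁴ cells/well in EGM-2MV medium and allowed to attach 30 min. Compound was then added at 1, 0.1 and 0.01 µM, and tube destruction was assessed after 20 h at 37°C by imaging.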

[27] = system: HMEC-1; experiment: Effect on VEGFR2 in HMEC1 cells assessed as membrane VEGFR2 level at 100 uM incubated for 24 hrs by flow cytometric analysis relative to control; format: functional, Homo sapiens
Method in brief: (§7)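 HMEC-1 cells exposed 24 h to compound at 100 µM. Membrane VEGFR-2 measured on fixed cells stained with Alexa Fluor 647 anti-CD309; total VEGFR-2 measured after Triton X-100 permeabilization before fixation. Read by flow cytometry as % of DMSO control.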

[28] = system: HMEC-1; experiment: Effect on VEGFR2 in HMEC1 cells assessed as total VEGFR2 level at 100 uM incubated for 24 hrs by flow cytometric analysis relative to control; format: functional, Homo sapiens; method in brief: as §7
[29] = system: A549; experiment: Effect on VEGFR2 in human A549 cells assessed as membrane VEGFR2 level at 100 uM incubated for 24 hrs by flow cytometric analysis relative to control; format: functional
Method in brief: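 A549 cells exposed 24 h to compound at 100 µM. Membrane VEGFR-2 stained on fixed cells with Alexa Fluor 647 anti-VEGFR-2; Triton X-100 permeabilization before fixation used for total VEGFR-2. Flow cytometry, % of DMSO control; mean ± SD of three experiments.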

[30] = system: A549; experiment: Effect on VEGFR2 in human A549 cells assessed as total VEGFR2 level at 100 uM incubated for 24 hrs by flow cytometric analysis relative to control; format: functional

Sequence of Vascular endothelial growth factor receptor 2 (Homo sapiens) (P35968 whole entry): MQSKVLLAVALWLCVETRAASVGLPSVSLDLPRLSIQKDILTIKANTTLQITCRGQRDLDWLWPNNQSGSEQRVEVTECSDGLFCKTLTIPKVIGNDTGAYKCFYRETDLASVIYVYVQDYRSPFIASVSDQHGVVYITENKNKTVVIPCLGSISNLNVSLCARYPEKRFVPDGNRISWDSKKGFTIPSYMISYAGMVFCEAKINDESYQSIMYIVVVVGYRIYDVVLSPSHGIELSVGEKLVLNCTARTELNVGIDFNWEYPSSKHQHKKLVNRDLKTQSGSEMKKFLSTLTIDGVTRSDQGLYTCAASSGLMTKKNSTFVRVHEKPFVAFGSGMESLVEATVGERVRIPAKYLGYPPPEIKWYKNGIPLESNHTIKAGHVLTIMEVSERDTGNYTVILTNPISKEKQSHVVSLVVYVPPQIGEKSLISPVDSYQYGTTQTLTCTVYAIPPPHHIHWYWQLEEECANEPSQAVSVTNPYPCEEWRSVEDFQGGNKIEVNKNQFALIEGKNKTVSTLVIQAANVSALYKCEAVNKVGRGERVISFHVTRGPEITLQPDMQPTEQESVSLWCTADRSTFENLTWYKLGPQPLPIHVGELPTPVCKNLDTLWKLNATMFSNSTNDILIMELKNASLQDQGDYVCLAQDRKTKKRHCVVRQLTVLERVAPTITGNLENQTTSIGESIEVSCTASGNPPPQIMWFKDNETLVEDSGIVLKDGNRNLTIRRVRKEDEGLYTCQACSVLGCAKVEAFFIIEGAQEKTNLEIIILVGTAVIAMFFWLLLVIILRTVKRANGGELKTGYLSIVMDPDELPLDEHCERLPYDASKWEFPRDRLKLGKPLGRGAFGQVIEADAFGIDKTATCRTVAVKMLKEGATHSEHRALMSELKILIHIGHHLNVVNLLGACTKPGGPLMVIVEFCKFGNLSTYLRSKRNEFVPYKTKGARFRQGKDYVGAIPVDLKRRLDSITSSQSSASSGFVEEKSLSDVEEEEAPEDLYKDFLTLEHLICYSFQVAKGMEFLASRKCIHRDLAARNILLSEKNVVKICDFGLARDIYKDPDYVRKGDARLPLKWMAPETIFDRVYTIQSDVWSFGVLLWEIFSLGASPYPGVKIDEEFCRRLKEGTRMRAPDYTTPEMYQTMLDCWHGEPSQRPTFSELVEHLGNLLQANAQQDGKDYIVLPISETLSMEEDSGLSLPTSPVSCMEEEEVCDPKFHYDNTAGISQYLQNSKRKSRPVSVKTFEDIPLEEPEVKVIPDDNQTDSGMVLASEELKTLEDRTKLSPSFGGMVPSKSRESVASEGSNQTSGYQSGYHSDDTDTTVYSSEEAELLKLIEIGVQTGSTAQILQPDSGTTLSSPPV
Sequence of Programmed cell death 1 ligand 1 (Homo sapiens) (Q9NZQ7 whole entry): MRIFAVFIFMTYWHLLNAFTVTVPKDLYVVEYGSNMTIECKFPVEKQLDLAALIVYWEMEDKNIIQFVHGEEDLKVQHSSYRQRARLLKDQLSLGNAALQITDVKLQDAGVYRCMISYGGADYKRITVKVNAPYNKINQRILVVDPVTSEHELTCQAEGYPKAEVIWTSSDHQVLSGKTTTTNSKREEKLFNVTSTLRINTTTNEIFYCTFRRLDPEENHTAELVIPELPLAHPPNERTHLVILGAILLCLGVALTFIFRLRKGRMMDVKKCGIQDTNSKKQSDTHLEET

IC50 [1] [µM] | IC50 [2] [µM] | IC50 [3] [µM] | IC50 [4] [µM] | Activity [14] | SMILES | IC50 [5] [µM] | Activity [6] [%] | Activity [7] [%] | Activity [9] [%] | Activity [10] | Activity [11] | ΔTm [12] [°C] | IC50 [13] [µM] | MAC [15] [µM] | Activity [16] [%] | Activity [17] [%] | Activity [18] [%] | Activity [19] | Activity [20] [%] | Activity [21] [%] | further results
19 | 20 | > 100 | 6 | – | Cc1c(COc2ccc(CN3CCCCC3C(=O)O)cc2Br)cccc1-c1ccccc1 (centres undefined) | 60 | 68 | 60 | 55 | Active | Active | 3.68 | – | – | – | – | – | – | – | – | Activity [8]: 53%
3.5 | 4.3 | 11.3 | 7.7 | inactive | COc1ccc(/C=C/c2cccc(NC(=O)Nc3cccc(Cl)c3)c2)cc1 | 2.4 | 49 | 65 | 76 | – | – | 3.91 | 2 | 0.1 | 75 | 52 | 32 | Active | 55 | 106 | Activity [22]: inactive; Ratio [23]: 100; ΔTm [24]: 8.35 °C
0.52 | 0.4 | 0.7 | 1.5 | inactive | COc1ccc(/C=C/c2cccc(NC(=O)Nc3ccc(Cl)cc3)c2)cc1 | 1 | 25 | 37 | 86 | Active | Active | 1.18 | 1.8 | 0.1 | 48 | 56 | 10 | Active | 56 | 109 | Activity [25]: Active; Activity [22]: inactive; Ratio [23]: 100; Activity [26]: Active; ΔTm [24]: 6.25 °C

SMILES | IC50 [1] [µM] | IC50 [2] [µM] | IC50 [3] [µM] | IC50 [4] [µM] | Activity [14] | IC50 [5] [µM] | Activity [6] [%] | Activity [7] [%] | Activity [9] [%] | Activity [10] | Activity [11] | ΔTm [12] [°C] | IC50 [13] [µM] | MAC [15] [µM] | Activity [16] [%] | Activity [17] [%] | Activity [18] [%] | Activity [19] | Activity [20] [%] | Activity [21] [%] | further results
CNC(=O)c1cc(Oc2ccc(NC(=O)Nc3ccc(Cl)c(C(F)(F)F)c3)cc2)ccn1 [SORAFENIB] | 17 | 14 | 6.1 | 27 | – | 5 | – | – | – | – | – | – | 34 | 10 | 48 | 92 | 85 | – | 46 | 64 | Activity [27]: 46%; Activity [28]: 64%; Activity [29]: 92%; Activity [30]: 85%

Reference: ChEMBL document CHEMBL4346668, “Novel multitarget inhibitors with antiangiogenic and immunomodulator properties” (Eur J Med Chem, 2019)
